Several values for one entry are separate records, joined by “and”; a condition that tells them apart may be missing. Equal values may be shown once. Square brackets hold non-standard residues; d marks the D form. Peptide text beside a SMILES is read from it. NMeA = CN[C@@H](C)C(=O)O; Ac5c = NC1(C(=O)O)CCCC1; Aib = CC(C)(N)C(=O)O; Sar = CNCC(=O)O
Assays:
[1] = target: T1, Angiotensin II receptor (Rattus norvegicus) (UniProt P29089+P25095+P35351); experiment: In vivo agonist activity expressed as percent activity relative to angiotensin II in rat blood pressure assay.; format: functional, organism-based
In short: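 Rat blood pressure (pressor) assay in vivo, after Regoli et al.; ANG II-like activity given as percent activity relative to ANG II; n = 5.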

[2] = target: T1, Angiotensin II receptor (Rattus norvegicus); experiment: In vitro agonist activity relative to angiotensin II measured in rabbit aorta strip assay.; format: functional, tissue-based
Rattus norvegicus [3] = experiment: in vivo antagonist activity (ANG II like) is expressed by blood pressure increase (mHg) produced by […] iv injection of compound in rats; format: functional
In short: (§1)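 Rat blood pressure assay after Regoli et al.; residual ANG II-like activity read as mmHg rise in blood pressure following a one microgram intravenous bolus of compound; n = 5.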

Rattus norvegicus [4] = species on record: Rattus norvegicus; experiment: In vitro antagonist activity expressed as pA2 was measured in rat uterus
Oryctolagus cuniculus = species on record: Oryctolagus cuniculus; experiment: In vitro agonist activity expressed as percent activity relative to ANG II was measured in rabbit aorta strip assay; format: functional
Rattus norvegicus [5] = experiment: In vivo antagonist activity (ANG II like) expressed as blood pressure increase […] produced by […] iv injection of compound in rats; format: functional; in short: as §1
[6] = target: T1, Angiotensin II receptor (Rattus norvegicus); experiment: In vivo antagonist activity (ANG II like) expressed by blood pressure increase (mHg) produced by […] iv injection of compound in rats; format: functional, organism-based; in short: as §1
Angiotensin II receptor = target: T2, Angiotensin II receptor (Rattus norvegicus, UniProt P29089+P25095+P35351); experiment: In vitro antagonist activity (ANG II like) expressed as percent activity relative to ANG II in rabbit aorta strip assay.; format: functional, tissue-based
T2 sequence (P29089 whole entry): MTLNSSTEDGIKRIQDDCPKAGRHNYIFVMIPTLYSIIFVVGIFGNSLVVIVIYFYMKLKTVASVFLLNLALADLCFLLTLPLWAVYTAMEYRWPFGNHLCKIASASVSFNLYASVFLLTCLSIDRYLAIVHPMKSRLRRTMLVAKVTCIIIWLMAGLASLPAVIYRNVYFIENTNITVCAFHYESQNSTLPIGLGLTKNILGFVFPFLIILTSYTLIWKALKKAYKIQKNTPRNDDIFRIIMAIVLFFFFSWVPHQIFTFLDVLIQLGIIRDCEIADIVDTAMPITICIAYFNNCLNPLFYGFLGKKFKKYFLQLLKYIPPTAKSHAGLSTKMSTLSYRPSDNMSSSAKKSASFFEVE
T2 sequence (P25095 whole entry): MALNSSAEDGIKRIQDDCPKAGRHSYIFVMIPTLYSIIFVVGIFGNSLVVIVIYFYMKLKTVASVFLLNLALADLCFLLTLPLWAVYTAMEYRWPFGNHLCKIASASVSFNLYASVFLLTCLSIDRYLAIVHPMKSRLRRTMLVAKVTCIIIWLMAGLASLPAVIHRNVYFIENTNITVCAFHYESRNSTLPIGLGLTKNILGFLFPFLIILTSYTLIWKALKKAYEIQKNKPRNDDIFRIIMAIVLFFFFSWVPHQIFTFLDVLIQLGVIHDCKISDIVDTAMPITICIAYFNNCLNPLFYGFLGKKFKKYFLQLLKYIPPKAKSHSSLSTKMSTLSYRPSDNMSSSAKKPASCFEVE
T2 sequence (P35351 whole entry): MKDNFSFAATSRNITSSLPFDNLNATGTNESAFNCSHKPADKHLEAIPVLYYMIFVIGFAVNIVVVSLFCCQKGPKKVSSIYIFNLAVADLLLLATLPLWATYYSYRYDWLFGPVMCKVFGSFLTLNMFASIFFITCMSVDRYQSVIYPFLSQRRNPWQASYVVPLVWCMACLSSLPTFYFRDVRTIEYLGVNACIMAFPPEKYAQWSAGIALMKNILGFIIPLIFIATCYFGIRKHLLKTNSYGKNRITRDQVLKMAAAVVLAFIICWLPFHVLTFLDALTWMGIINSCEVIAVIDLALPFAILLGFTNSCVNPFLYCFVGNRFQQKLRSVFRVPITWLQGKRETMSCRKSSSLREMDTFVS

SMILES | Activity [2] [%] | pA2 (Angiotensin II receptor) | Activity [1] | ID50 (ng min-1 rat-1) [6] | other results
CC[C@H](C)[C@H](NC(=O)[C@@H]1CSCN1C(=O)[C@H](Cc1c[nH]cn1)NC(=O)[C@@H](NC(=O)[C@H](Cc1ccc(O)cc1)NC(=O)[C@@H](NC(=O)[C@H](CCCN=C(N)N)NC(=O)CNC)C(C)C)[C@@H](C)CC)C(=O)O | – | – | – | – | ID50 (Rattus norvegicus [3]): 12.5 ng min-1 rat-1; pA2 (Rattus norvegicus [4]): 7.2
CC[C@H](C)[C@H](NC(=O)[C@H](Cc1ccc(O)cc1)NC(=O)[C@H](C)NC(=O)[C@H](CCCN=C(N)N)NC(=O)[C@@H](N)CC(=O)O)C(=O)N[C@@H](Cc1c[nH]cn1)C(=O)N1CCC[C@H]1C(=O)N[C@@H](Cc1ccccc1)C(=O)O (H-DRAYIHPF-OH) | – | – | 80.5% | – | –
CC(C)[C@H](NC(=O)[C@H](Cc1ccc(O)cc1)NC(=O)C1(NC(=O)[C@H](CCCN=C(N)N)NC(=O)[C@@H](N)CC(=O)O)CCCC1)C(=O)N[C@@H](Cc1c[nH]cn1)C(=O)N(C)[C@@H](C)C(=O)N[C@@H](Cc1ccccc1)C(=O)O (H-DR[Ac5c]YVH[NMeA]F-OH) | – | – | 22% | – | –
CC(C)[C@H](NC(=O)[C@H](Cc1ccc(O)cc1)NC(=O)C1(NC(=O)[C@H](CCCN=C(N)N)NC(=O)[C@@H](N)CC(=O)O)CCCC1)C(=O)N[C@@H](Cc1c[nH]cn1)C(=O)NC(C)(C)C(=O)N[C@@H](Cc1ccccc1)C(=O)O (H-DR[Ac5c]YVH[Aib]F-OH) | – | – | 1% | – | –
CC[C@H](C)[C@H](NC(=O)[C@H](Cc1ccc(O)cc1)NC(=O)[C@@H]1CCCN1C(=O)[C@H](CCCN=C(N)N)NC(=O)[C@@H](N)CC(=O)O)C(=O)N[C@@H](Cc1c[nH]cn1)C(=O)N1CCC[C@H]1C(=O)N[C@@H](Cc1ccccc1)C(=O)O (H-DRPYIHPF-OH) | – | – | 53% | – | –
CC[C@H](C)[C@H](NC(=O)[C@H](Cc1ccc(O)cc1)NC(=O)C(C)(C)NC(=O)[C@H](CCCN=C(N)N)NC(=O)[C@@H](N)CC(=O)O)C(=O)N[C@@H](Cc1c[nH]cn1)C(=O)N1CCC[C@H]1C(=O)N[C@@H](Cc1ccccc1)C(=O)O (H-DR[Aib]YIHPF-OH) | – | – | 1% | – | –
CC[C@H](C)[C@H](NC(=O)[C@H](Cc1ccc(O)cc1)NC(=O)C1(NC(=O)[C@H](CCCN=C(N)N)NC(=O)[C@@H](N)CC(=O)O)CCCC1)C(=O)N[C@@H](Cc1c[nH]cn1)C(=O)N1CCC[C@H]1C(=O)N[C@@H](Cc1ccccc1)C(=O)O (H-DR[Ac5c]YIHPF-OH) | – | – | 2% | – | –
CC(C)[C@H](NC(=O)[C@H](Cc1ccc(O)cc1)NC(=O)C1(NC(=O)[C@H](CCCN=C(N)N)NC(=O)[C@@H](N)CC(=O)O)CCCC1)C(=O)N[C@@H](Cc1c[nH]cn1)C(=O)NC1(C(=O)N[C@@H](Cc2ccccc2)C(=O)O)CCCC1 (H-DR[Ac5c]YVH[Ac5c]F-OH) | – | – | 1.5% | – | –

Further lines, with some results ahead:

Activity [2] [%] | pA2 (Angiotensin II receptor) | SMILES | Activity [1] | ID50 (ng min-1 rat-1) [6] | other results
180 | – | CC[C@H](C)[C@H](NC(=O)[C@H](Cc1ccc(O)cc1)NC(=O)[C@@H](NC(=O)[C@H](CCCN=C(N)N)NC(=O)CNC)C(C)C)C(=O)N[C@@H](Cc1c[nH]cn1)C(=O)N1CCC[C@H]1C(=O)N[C@@H](Cc1ccccc1)C(=O)O | 125% | – | –
0.5 | – | CC[C@H](C)[C@H](NC(=O)[C@H](Cc1ccc(O)cc1)NC(=O)[C@@H](NC(=O)[C@H](CCCN=C(N)N)NC(=O)CNC)C(C)C)C(=O)N[C@@H](Cc1c[nH]cn1)C(=O)N1CCC[C@H]1C(=O)N[C@@H](C)C(=O)O | 15.1% and 10% | – | Activity (Oryctolagus cuniculus): 0%; ID50 (Rattus norvegicus [5]): 7.92 ng min-1 rat-1 and 15 ng min-1 rat-1
250 | – | CNCC(=O)N[C@@H](CCCN=C(N)N)C(=O)N[C@H](C(=O)N[C@@H](Cc1ccc(O)cc1)C(=O)N1CSC(C)(C)[C@@H]1C(=O)N[C@@H](Cc1c[nH]cn1)C(=O)N1CCC[C@H]1C(=O)N[C@@H](Cc1ccccc1)C(=O)O)C(C)C | 100% | – | –
0 | 7 | CC[C@H](C)[C@H](NC(=O)[C@@H]1CCCN1C(=O)[C@H](Cc1c[nH]cn1)NC(=O)[C@@H](NC(=O)[C@H](Cc1ccc(O)cc1)NC(=O)C(C)(C)NC(=O)[C@H](CCCN=C(N)N)NC(=O)CNC)[C@@H](C)CC)C(=O)O (H-[Sar]R[Aib]YIHPI-OH) | 3% | 50 | –
0 | 8.3 | CC[C@H](C)[C@H](NC(=O)[C@@H]1CCCN1C(=O)[C@H](Cc1c[nH]cn1)NC(=O)[C@@H](NC(=O)[C@H](Cc1ccc(O)cc1)NC(=O)[C@H](C)NC(=O)[C@H](CCCN=C(N)N)NC(=O)CNC)[C@@H](C)CC)C(=O)O (H-[Sar]RAYIHPI-OH) | 7.5% | 25 | –
0 | 8.25 | CC[C@H](C)[C@H](NC(=O)[C@@H]1CCCN1C(=O)[C@H](Cc1c[nH]cn1)NC(=O)[C@](C)(Cc1ccc(O)cc1)NC(=O)[C@H](Cc1ccc(O)cc1)NC(=O)[C@@H](NC(=O)[C@H](CCCN=C(N)N)NC(=O)CNC)C(C)C)C(=O)O | – | 100 | –
0 | < 6 | CC[C@@H](C)[C@@H](NC(=O)[C@H](Cc1ccc(O)cc1)NC(=O)[C@H](C)N(C)C(=O)[C@H](CCCN=C(N)N)NC(=O)CNC)C(=O)N[C@@H](Cc1c[nH]cn1)C(=O)N1CCC[C@H]1C(=O)NC(Cc1ccccc1)C(=O)O (stereo in doubt) | 10% | 100 | –
0 | 8.4 | CC[C@H](C)[C@H](NC(=O)[C@H](C)N(C)C(=O)[C@H](Cc1c[nH]cn1)NC(=O)[C@@H](NC(=O)[C@H](Cc1ccc(O)cc1)NC(=O)[C@@H](NC(=O)[C@H](CCCN=C(N)N)NC(=O)CNC)C(C)C)[C@@H](C)CC)C(=O)O (H-[Sar]RVYIH[NMeA]I-OH) | – | 20 | –

From ChEMBL document CHEMBL1125769 (J Med Chem, 1991)
